For orientation: IC50 means the concentration needed to halve the response being measured. A lower IC50 goes with greater potency in that assay. A word on the clearance: it is the volume of plasma or blood freed of the substance per unit of time. A high value points to efficient removal. For orientation: Vdss means a proportionality between amount in the body and measured concentration, not a real space. A high value points to wide distribution into tissue.

The source made the active and inactive calls.

The subject of one series is Mus musculus. Put plainly: In vivo induction of androgen receptor degradation in human VCaP cells xenografted in CB17 SCID mouse assessed as reduction in TMPRSS2 mRNA level at 12.5 mg/kg, po measured after 6 to 24 hrs by qRT-PCR analysis. The class given is functional, organism-based. The conditions noted are these: time 6-24 hrs. A general note: In xenograft studies the graft and the host belong to different species.

In series [1] the target is Voltage-gated inwardly rectifying potassium channel KCNH2 (Homo sapiens, UniProt Q12809). Put plainly: Inhibition of human ERG expressed in HEK293 cells by whole cell patch clamp assay. Type of series: toxicity, cell-based. The gist of the method:
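Manual whole-cell patch clamp at room temperature on HEK293 cells stably expressing hERG. Compound tested at 3 and 30 μM in duplicate; terfenadine as positive control.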
In general terms: The patch-clamp technique gives a direct electrical read-out from membranes.

Series [2] can be described thus: Downregulation of KLK3 gene expression in human VCaP cells at 1 nM incubated for 24 hrs by qRT-PCR analysis. The class given is functional. The gist of the method: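 VCaP cells (ATCC) grown in DMEM with Glutamax plus 10% FBS at 37 °C, 5% CO2. Cells treated 24 h; KLK3 mRNA measured by qRT-PCR, expression by comparative CT method, normalised to GAPDH (ΔCT) and then to vehicle control (ΔΔCT).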
For orientation: In qPCR the cycle at which signal appears reflects the starting amount.

The subject of another series is VCaP. Put plainly: Induction of androgen receptor degradation in human VCaP cells at 100 nM pretreated with ARi-12 for 2 hrs followed by compound addition and 3 hrs by Western blot analysis. The class given is functional, cell-based. Conditions: time 5.0 hrs. A digest of the protocol: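 LNCaP or VCaP cells pretreated 2 h with DMSO, ARi-12 (10 μM), thalidomide (10 μM), MG-132 (3 μM) or MLN4924 (0.5 μM), then given degrader at 100 nM for 3 h. AR measured by Western blot with GAPDH as loading control.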

Series [3] can be described thus: Drug concentration in CB17 SCID mouse tumor xenografted with human VCaP cells at 12.5 mg/kg, po measured after 24 hrs by LC-MS/MS analysis. Type of series: ADME, organism-based, Neoplasm. The conditions noted are these: read-out: Ct. The gist of the method:
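SCID mice bearing one VCaP tumour each given a single oral 12.5 mg/kg dose in 100% PEG200. Plasma and tumour tissue collected at 6 and 24 h, 3 mice per time point. Values are mean ± SD.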

A short description of series [4]: Clearance in Beagle dog at 1 mg/kg, iv measured upto 24 hrs by LC-MS/MS analysis. The class given is ADME, organism-based, Canis lupus familiaris. Conditions: in vivo. The gist of the method:
(§1)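 Male ICR mice (2 mg/kg), male SD rats (1 mg/kg) or male Beagle dogs (1 mg/kg) given a single intravenous dose in 10% PEG400 + 90% PBS adjusted to pH 8.0 with NaOH.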

Series [5] is described as follows: Plasma protein binding in dog at 1 uM after 5 hrs by equilibrium dialysis based LC-MS/MS analysis. The class given is ADME, cell-free, Canis lupus familiaris. The gist of the method:
(§2)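 Equilibrium dialysis of pooled plasma of each species spiked at 1 μM against 0.1 M sodium phosphate, pH 7.4. 5 h at 37 °C with shaking at 60 rpm. Both sides matrix-matched, ACN/IS quench, LC/MS. % bound = 100 − (buffer/plasma peak-area ratio × 100); recovery also calculated. Warfarin as reference.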

The nature of series [6]: Volume of distribution at steady state in Beagle dog at 1 mg/kg, iv measured upto 24 hrs by LC-MS/MS analysis. The class given is ADME, organism-based, Canis lupus familiaris. Conditions: in vivo. The gist of the method: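 Male Beagle dogs. IV 1 mg/kg in 10% PEG400 + 90% PBS (pH 8.0); PO 3 mg/kg in 90% PEG400 + 10% Cremophor. Plasma PK to 24 h; F from IV and PO exposure.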

The target in series [7] is T1, Androgen receptor (Homo sapiens) (UniProt P10275).
T1 sequence (whole entry): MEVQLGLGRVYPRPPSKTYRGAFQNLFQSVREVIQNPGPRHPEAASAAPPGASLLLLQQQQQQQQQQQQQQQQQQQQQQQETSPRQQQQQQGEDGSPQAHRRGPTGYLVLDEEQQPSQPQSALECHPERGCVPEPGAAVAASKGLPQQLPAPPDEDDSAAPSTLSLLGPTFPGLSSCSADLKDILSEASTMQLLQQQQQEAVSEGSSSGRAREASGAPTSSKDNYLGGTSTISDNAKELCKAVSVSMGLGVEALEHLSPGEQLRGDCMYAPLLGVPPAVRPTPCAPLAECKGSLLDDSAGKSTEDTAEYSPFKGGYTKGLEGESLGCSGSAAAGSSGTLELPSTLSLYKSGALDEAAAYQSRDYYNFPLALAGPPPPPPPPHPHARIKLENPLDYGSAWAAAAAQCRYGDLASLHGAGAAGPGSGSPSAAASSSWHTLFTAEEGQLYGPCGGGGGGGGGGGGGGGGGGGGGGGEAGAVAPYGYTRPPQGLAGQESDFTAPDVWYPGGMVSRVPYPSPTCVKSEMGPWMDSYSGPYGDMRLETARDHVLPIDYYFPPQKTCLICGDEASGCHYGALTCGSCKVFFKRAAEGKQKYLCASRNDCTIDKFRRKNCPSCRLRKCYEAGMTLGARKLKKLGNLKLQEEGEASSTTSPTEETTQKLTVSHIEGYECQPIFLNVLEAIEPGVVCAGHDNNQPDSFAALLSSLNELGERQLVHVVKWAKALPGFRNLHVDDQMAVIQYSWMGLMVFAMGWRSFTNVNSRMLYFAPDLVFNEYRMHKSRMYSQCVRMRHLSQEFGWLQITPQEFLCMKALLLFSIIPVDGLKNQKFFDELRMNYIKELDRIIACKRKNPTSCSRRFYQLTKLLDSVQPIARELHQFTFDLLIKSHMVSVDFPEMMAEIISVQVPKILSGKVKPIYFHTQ
Put plainly: Induction of androgen receptor degradation in human VCaP cells at 0.01 uM after 24 hrs by Western blotting analysis relative to control. The class given is cell-based. The gist of the method:
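VCaP cells treated for 24 h at 10, 100 or 1000 nM. AR protein measured by Western blotting.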

The target of series [8] is T1, Androgen receptor (Homo sapiens). Put plainly: Induction of androgen receptor degradation in human VCaP cells at 100 to 1000 nM incubated for 24 hrs by proteomic analysis. The class given is cell-based. The conditions noted are these: dose 100-1000 nM. A digest of the protocol: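 VCaP cells treated for 24 h with degrader at 100 nM or 1 μM, or with ARi-12 at 10 μM. Multiplexed quantitative proteomics, normalised to DMSO, three independent replicates. Cut-off p ≤0.05 and fold change >2.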

The next series deals with LNCaP. Put plainly: Growth inhibition in human LNCaP cells incubated for 4 days by WST-8 assay relative to control. Type of series: functional. The conditions noted are these: time 4 day. The gist of the method: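 LNCaP cells grown in RPMI 1640 with 10% FBS, treated for 4 days. Viability read by WST-8 assay.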
A short description of series [9]: AUC(0 to t) in Beagle dog at 3 mg/kg, po measured up to 24 hrs by LC-MS/MS analysis. Type of series: ADME, organism-based, Canis lupus familiaris. More on the design: time < 24 hrs, dose 3 mg/kg, route po. The conditions noted are these: in vivo. The gist of the method:
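Male Beagle dogs dosed orally at 3 mg/kg in 90% PEG400 + 10% Cremophor.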

Series [10] in a line: Plasma protein binding in rat at 1 uM after 5 hrs by equilibrium dialysis based LC-MS/MS analysis. The class given is ADME, cell-free. The gist of the method:
as §2

A further series concerns the target Cytochrome P450 2D6 (Homo sapiens, UniProt P10635). Put plainly: Inhibition of CYP2D6 in human liver microsomes preincubated for 5 mins followed by NADPH addition and measured after 10 mins by LC/MS analysis. The class given is ADME, Microsome.
The nature of series [11]: Metabolic stability in mouse hepatocytes assessed as half life at 1 uM measured upto 120 mins in presence of NADPH by LC-MS/MS analysis. The class given is ADME, cell-based, Hepatocyte. The conditions noted are these: 2 h.
The nature of series [12]: Half life in ICR mouse at 2 mg/kg, iv measured upto 24 hrs by LC-MS/MS analysis. The class given is ADME, organism-based. Conditions: in vivo. A digest of the protocol:
as §1

Chain of Cytochrome P450 2D6 (P10635 whole entry): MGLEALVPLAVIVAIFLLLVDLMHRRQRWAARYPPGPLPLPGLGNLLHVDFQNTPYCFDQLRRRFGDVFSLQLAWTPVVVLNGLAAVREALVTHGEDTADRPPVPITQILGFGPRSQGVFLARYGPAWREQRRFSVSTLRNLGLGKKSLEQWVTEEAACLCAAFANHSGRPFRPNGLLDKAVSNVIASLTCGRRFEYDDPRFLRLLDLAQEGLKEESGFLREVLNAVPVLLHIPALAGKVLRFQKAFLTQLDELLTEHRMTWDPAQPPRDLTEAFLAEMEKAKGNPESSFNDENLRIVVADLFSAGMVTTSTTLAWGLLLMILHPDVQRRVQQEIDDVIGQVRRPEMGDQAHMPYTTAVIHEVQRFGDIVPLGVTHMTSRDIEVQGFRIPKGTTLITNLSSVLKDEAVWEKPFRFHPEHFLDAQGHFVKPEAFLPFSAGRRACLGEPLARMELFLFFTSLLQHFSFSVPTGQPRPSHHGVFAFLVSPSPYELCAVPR
Chain of Voltage-gated inwardly rectifying potassium channel KCNH2 (Q12809 whole entry): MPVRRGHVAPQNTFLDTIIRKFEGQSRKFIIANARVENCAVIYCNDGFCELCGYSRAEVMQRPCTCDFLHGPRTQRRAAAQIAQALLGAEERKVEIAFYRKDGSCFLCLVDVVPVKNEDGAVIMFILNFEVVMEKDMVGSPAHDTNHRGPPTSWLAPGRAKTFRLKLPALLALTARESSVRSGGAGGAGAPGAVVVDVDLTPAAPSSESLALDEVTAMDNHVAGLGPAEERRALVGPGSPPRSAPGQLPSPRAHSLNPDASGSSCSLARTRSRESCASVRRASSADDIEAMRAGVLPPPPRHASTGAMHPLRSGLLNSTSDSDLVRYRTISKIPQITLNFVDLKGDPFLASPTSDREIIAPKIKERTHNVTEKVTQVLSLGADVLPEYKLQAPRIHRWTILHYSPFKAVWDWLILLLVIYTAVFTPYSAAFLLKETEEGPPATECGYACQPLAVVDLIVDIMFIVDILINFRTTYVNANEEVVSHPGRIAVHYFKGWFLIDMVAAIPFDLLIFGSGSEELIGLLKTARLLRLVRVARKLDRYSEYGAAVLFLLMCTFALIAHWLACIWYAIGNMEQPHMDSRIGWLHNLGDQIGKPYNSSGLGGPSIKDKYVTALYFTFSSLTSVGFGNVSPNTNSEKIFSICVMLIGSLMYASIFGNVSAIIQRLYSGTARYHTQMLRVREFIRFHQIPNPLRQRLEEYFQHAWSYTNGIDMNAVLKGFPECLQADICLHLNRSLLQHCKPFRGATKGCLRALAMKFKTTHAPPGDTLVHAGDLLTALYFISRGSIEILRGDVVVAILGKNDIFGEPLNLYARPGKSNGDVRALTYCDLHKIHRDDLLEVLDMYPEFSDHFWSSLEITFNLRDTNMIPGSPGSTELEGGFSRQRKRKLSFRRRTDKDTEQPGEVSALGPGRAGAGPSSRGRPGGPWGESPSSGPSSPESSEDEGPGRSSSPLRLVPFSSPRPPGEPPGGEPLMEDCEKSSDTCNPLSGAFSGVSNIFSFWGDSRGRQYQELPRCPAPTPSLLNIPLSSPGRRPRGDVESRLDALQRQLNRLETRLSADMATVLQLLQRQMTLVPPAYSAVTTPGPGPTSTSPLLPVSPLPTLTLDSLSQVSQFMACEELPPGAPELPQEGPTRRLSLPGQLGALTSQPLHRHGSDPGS

`C[C@H]1CC2(CCN(c3ccc(C(=O)N4CCN(C5CN(c6ccc7c(c6)C(=O)N(C6CCC(=O)NC6=O)C7=O)C5)CC4)cc3)CC2)CN1c1ccc(C#N)c(Cl)c1` (stereo partly specified): the result in the series with Mus musculus was Active. Besides, the half-inhibitory concentration (IC50) in series [1] is greater than 30 µM; against Cytochrome P450 2D6, greater than 10 µM. Besides, the Activity in [2] was 51%; in [7] it was greater than 95%; in series [8] it was 82%. The outcome with VCaP was inactive. The concentration at 24 h in series [3] amounted to 183 ng/mL. The compound also came in with a clearance in [4] of 4.6 mL/min/kg. The values for the PPB in series [5] and in series [10] were 99.3% and 99.1%, respectively. Further, the Vdss in series [6] was determined as 2.8 L/kg. In addition, the Imax in the series with LNCaP is given as 100%. The compound also registered an AUCt in [9] of 4460 ng·h/mL. Further, the t1/2 in [11] is greater than 2 h; in series [12], 5 h.

The values are drawn from ChEMBL document CHEMBL5331127, “Discovery of ARD-2051 as a Potent and Orally Efficacious Proteolysis Targeting Chimera (PROTAC) Degrader of Androgen Receptor for the Treatment of Advanced Prostate Cancer” (J Med Chem, 2023).
